B1: tRNA (parent)
chain: GUUCCGUUGGCGUAAUGGUAACGCGUCUCCCUCCUAAGGAGAAGACUGCGGGUUCGAGUCCCGUACGGAACG

This sample holds only a part of the variants without activity.

In the data set the parent is B1. Put plainly: yeast fitness relative to wild type (ratio to wild type); higher = fitter; tRNA-Arg(CCU), competitive growth, 37 C, YPD. The essentials:
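The tRNA-Arg(CCU) gene variants were made by chemical synthesis with a 3% per-site mutation rate at 69 sites and inserted at the native genomic locus of Saccharomyces cerevisiae. After pooling, the strains were competed in YPD at 37°C for 24 hours in six parallel replicates. Gene amplicons from the start population and each end population were read by 100-nucleotide paired-end sequencing, and Darwinian fitness relative to wild type was taken from genotype frequency changes. Genotypes needed ≥ 100 starting reads, and estimates < 0.5 were set to 0.5.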
Turning to U7G G18C C31A, the yeast fitness is no more than 0.5.
Consider U7G G48A G68U A70C, for which the yeast fitness worked out at 0.541.
Regarding U8A A14C C49G A70U, the yeast fitness came to 0.515.
On to U8A A14C C24U U26A U28G U54G, for which the yeast fitness was no more than 0.5.
As for U8A A20U C31U A45G, the yeast fitness is no more than 0.5.
Turning to U8A C31A C33G, the yeast fitness was 0.542.
The same measure for U7G C11G C34U G41A A65C C66U: no more than 0.5; for U7G C61U A70G: 0.669; for U7G G9A C31G A36G: 0.576.
The same measure for U7C G48C C61G A65U: no more than 0.5; for U8A C27A A37U: no more than 0.5; for U8A A21U C30U G48A G67C A69U: no more than 0.5.
Take U8A A21G A36G: the yeast fitness was 0.65.
On to U7C U16C, for which the yeast fitness was determined as 0.831.
The same measure for U7G C11U G12C C33U G63C G68U: no more than 0.5; for U8A A42C G52C: no more than 0.5; for U7G U35G: 0.536.
As for U8A C31G C55U G67C, the yeast fitness is no more than 0.5.
With U7G C55G G56C, the yeast fitness was 0.608.
The same measure for U8A A37G G41C A43U: no more than 0.5; for U7G C22A: 0.653; for U7G C22G: 0.726.
Turning to U7G C24A C46G U59C C62G, the yeast fitness was no more than 0.5.
As to U8A C11U A20C, the yeast fitness was no more than 0.5.
On to U7G C49U A65G, for which the yeast fitness turned out to be 0.83.
The result for U7G C11G C34U A37U C46A G51A reads no more than 0.5; that for U7G U8G A15C, 0.543.
The same measure for U7C G51A C62G A65G: no more than 0.5.
As to U7G A14U, the yeast fitness is 0.675.
Consider U7G U13C G52A A57C A65C, for which the yeast fitness is no more than 0.5.
The result for U7G A15G C33G reads no more than 0.5; that for U7G G12C G23C C29G, 0.739.
Turning to U8A C22G A36U, the yeast fitness is no more than 0.5.
For U7C G48A U54A C55G A65U, the yeast fitness was no more than 0.5.
For U7G C11U G12C C33U, the yeast fitness was no more than 0.5.
In the case of U7C U47G, the yeast fitness was no more than 0.5.
The same measure for U8A A40U G52C: 0.573; for U7G C61A: 0.708; for U7C U16A U28A: no more than 0.5.
On to U8A C29A U54C, for which the yeast fitness is no more than 0.5.
As to U7C U19G G51A U59A C66A, the yeast fitness is no more than 0.5.
With U8A C11U A20C A70U, the yeast fitness is no more than 0.5.
As for U8A C31G C46U C60A, the yeast fitness was no more than 0.5.
For the variant U8A, the yeast fitness is 0.741.
The result for U7G C30A A69C reads 0.798.
The same measure for U7G C27A A36C A42U U64G A70U: no more than 0.5.
Regarding U8A C11G C34G, the yeast fitness worked out at 0.624.
In the case of U7G G9A, the yeast fitness stood at 0.827.
The result for U7G G12A G25A C33G G58A G67A reads no more than 0.5; that for U7C U32C A45U G67A, no more than 0.5; that for U8A A14G C24G A65C, no more than 0.5.
As for U8A A14C C31A G41C C49A G56A G63A G67A, the yeast fitness is no more than 0.5.
The same measure for U7G A21U C30U A40C: no more than 0.5; for U7G G12A U13C C33U C34U A42C G50A: no more than 0.5.
As to U8A C24U U28C A40C G67C, the yeast fitness was no more than 0.5.
For U8A C29U C33U U53A U59G, the yeast fitness is no more than 0.5.
Regarding U8A A21C A42U G50A, the yeast fitness is no more than 0.5.
In the case of U8A C29G A40G, the yeast fitness turned out to be 0.639.
U8A A36C U53C: the yeast fitness was no more than 0.5.
Take U7G A14C G63C: the yeast fitness is no more than 0.5.
Take U8A C11A A36G C61G A69G: the yeast fitness is no more than 0.5.
Turning to U7G A69C, the yeast fitness was determined as 0.851.
The result for U7G G9A A43C reads 0.515.
For the variant U8A A14C C24U U35A G63A, the yeast fitness was determined as 0.803.
As to U8A C31U A37G, the yeast fitness is no more than 0.5.
In the case of U7G A20U C46G A57U A69C, the yeast fitness is 0.623.
The same measure for U8A A42U: 0.833.
U7G U28C U59C U64C A70C: the yeast fitness is no more than 0.5.
For U7G A14G U35G A43G, the yeast fitness worked out at 0.557.
For the variant U7G C30U G38A G50A U59C, the yeast fitness was no more than 0.5.
For U7G G56A, the yeast fitness was found to be 1.06.
The same measure for U7G A14C A20G C22U C49G G56C A70G: no more than 0.5; for U8A C11U G25C G39C: no more than 0.5.
On to U7C U32G C33G U59C, for which the yeast fitness is no more than 0.5.
U7G A40C C55G: the yeast fitness stood at 0.591.
With U7G C60U G63C, the yeast fitness came to 0.585.
As for U7G A21C G44C, the yeast fitness was found to be 0.545.
As for U7G A15U C62U C66A, the yeast fitness was no more than 0.5.
The same measure for U7G G9C G50C: 0.668; for U7C U28A G48C C62U A70C: no more than 0.5; for U7G C29U U47G: no more than 0.5.
Consider U8A A14U A15G U32C A57U, for which the yeast fitness stood at 0.599.
The result for U7G U54C reads 0.905; that for U7G A43U, 0.914.
On to U7G A43G, for which the yeast fitness was found to be 0.806.
Consider U8A A20C A43U A69C, for which the yeast fitness is no more than 0.5.
Take U8A A14G C24G A45C: the yeast fitness was 0.632.
Take U7G U64A: the yeast fitness was 0.971.
In the case of U7G A15C C24U A43G G51A U54C, the yeast fitness is 0.634.
Take U8A A40C: the yeast fitness was 0.774.
As for U8A C30U A57C, the yeast fitness was no more than 0.5.
The result for U7G U13C A37U C60G reads no more than 0.5.
For the variant U7G C24G C27U C29A, the yeast fitness came to 0.6.
Regarding U8A C11U C61U C62U C66A, the yeast fitness was no more than 0.5.
Turning to U8A C11U C46U, the yeast fitness was no more than 0.5.
The result for U7G U28A reads 0.704.
Regarding U7G A14G C22U G38A C55A, the yeast fitness came out at 0.555.
Take U7G C11G C30G C33G G48C C60A: the yeast fitness was no more than 0.5.
Regarding U8A A15C A21G C27U C46U A70G, the yeast fitness is no more than 0.5.
The same measure for U7G A36U: 0.777; for U8A C34A A65U: no more than 0.5; for U7G A20G C60U C61G: no more than 0.5.
On to U7C G58C C66A, for which the yeast fitness turned out to be 0.584.
U7G C11G C33G G56C C62G: the yeast fitness was no more than 0.5.
The result for U8A A43U G52C C60A reads no more than 0.5; that for U8A A45G C61G C62U, no more than 0.5.
With U8A A40G A42U A45U U59G, the yeast fitness was no more than 0.5.
The result for U8A A20C C31U reads no more than 0.5; that for U8A A15U C22G C31U A57C U64A G68A, no more than 0.5.
Consider U7G C27G A40U G68C, for which the yeast fitness was no more than 0.5.
U7G G9A C31G C33U A36G: the yeast fitness was no more than 0.5.
The same measure for U7G G23C A45U G51C: no more than 0.5.
U7C G56A: the yeast fitness came out at 0.977.
For U7C G56C, the yeast fitness was determined as 0.692.
The same measure for U7G C11G C34U G41A C46U: no more than 0.5; for U8A A15G C27A: 0.549; for U7G G58A: 0.942.
Take U8A A15U C61U: the yeast fitness was no more than 0.5.
Take U7G A21U A40G G67A: the yeast fitness is no more than 0.5.
For U7G U8G C31U U35A U47C, the yeast fitness was no more than 0.5.
For the variant U7G A42G, the yeast fitness turned out to be 0.837.
Take U7C G41A A42C G50C G63A A70G: the yeast fitness was determined as 0.555.
As for U7G A45C C49U, the yeast fitness was found to be 0.508.
As for U8A C27A G39C G51C, the yeast fitness was no more than 0.5.
The same measure for U7C G68C: 0.876; for U7G C27A: 0.744.
Regarding U8A C33G A42U A43U C49U A65C G68C, the yeast fitness was no more than 0.5.
As for U7G C33U, the yeast fitness was determined as 0.749.
Regarding U7G C33G, the yeast fitness was determined as 0.654.
As for U7C U35G U64C A70G, the yeast fitness is no more than 0.5.
In the case of U8A C27U A43U, the yeast fitness is no more than 0.5.
For the variant U7G U32A C46U C60A, the yeast fitness is no more than 0.5.
In the case of U8A C11U G25C G39C A45U, the yeast fitness is no more than 0.5.
Consider U7G G44A C61U, for which the yeast fitness turned out to be 0.689.
With U7G C62G, the yeast fitness worked out at 0.603.
With U7C G41A A42C G50C A70C, the yeast fitness is no more than 0.5.
The result for U8A A42U U47C C55G reads no more than 0.5; that for U7G G10C, 0.709.
In the case of U7G G9A A20U C31G C34U G67U, the yeast fitness was no more than 0.5.
In the case of U7G C11G C34U A40G G41A, the yeast fitness was no more than 0.5.
As to U8A C30G C46A G63A, the yeast fitness was no more than 0.5.
With U7G C27A C29U A40U, the yeast fitness was no more than 0.5.
Turning to U7G A37G C55G, the yeast fitness was no more than 0.5.
The result for U8A C11U C31G G38C A40C G56A reads no more than 0.5; that for U8A A36U G48C, 0.668.
On to U8A A14U A42G, for which the yeast fitness is no more than 0.5.
For U7G C55G G63A G68C, the yeast fitness was 0.525.
In the case of U8A A21G, the yeast fitness was determined as 0.681.
In the case of U8A A42U C62A A70C, the yeast fitness is no more than 0.5.
With U7G C22U G52A C55U, the yeast fitness is no more than 0.5.
As for U8A C29U G51C, the yeast fitness is 0.571.
As to U7G A65G, the yeast fitness was found to be 1.03.
As to U7G C49G, the yeast fitness came to 0.729.
Turning to U7G C49U, the yeast fitness was 0.957.
Take U7G C30U G38A C60U: the yeast fitness turned out to be 0.582.
Regarding U7G U54C C55G, the yeast fitness was no more than 0.5.
U8A C11A C27U: the yeast fitness turned out to be 0.546.
U7G C11G C34U G41A U64A: the yeast fitness was no more than 0.5.
Turning to U8A C31G A42C C55U G68A, the yeast fitness was no more than 0.5.
As for U7G C30A C62A, the yeast fitness was no more than 0.5.
Regarding U7G A20U C46G, the yeast fitness amounted to 0.562.
Take U8A A42U C62G: the yeast fitness was no more than 0.5.
Consider U7G G25C C60A, for which the yeast fitness came to 0.623.
As for U7G G12A G25A C33G C62U, the yeast fitness is no more than 0.5.
For the variant U7G C55G G68C, the yeast fitness stood at 0.6.
The same measure for U7G C11U U16A: 0.518.
For U7C G41A A42C G50C A65C, the yeast fitness was no more than 0.5.
